Experimental data from ChEMBL document CHEMBL3758104, “Reinvestigating Old Pharmacophores: Are 4-Aminoquinolines and Tetraoxanes Potential Two-Stage Antimalarials?” (J Med Chem, 2016).
Activity calls are given as the source filed them. No cut-off for these calls is given here.

Assays:
Mus musculus [1] = assay: Toxicity in Plasmodium berghei ANKA infected C57Bl6 mouse at 160 mg/kg/day, po administered for 3 days measured 2 times a day for 31 days; assay type: organism-based; details: in vivo, 744 h
Mus musculus [2] = assay: Toxicity in Plasmodium berghei ANKA infected C57Bl6 mouse at 80 mg/kg/day, po administered for 3 days measured 2 times a day for 31 days; assay type: organism-based; details: in vivo, 744 h
Plasmodium berghei [3] = assay: Antimalarial activity against Plasmodium berghei ANKA infected in C57Bl6 mouse at 80 mg/kg/day, po measured on day 3 to 5 by Thompson test; assay type: functional
Plasmodium berghei [4] = assay: Antimalarial activity against Plasmodium berghei ANKA infected in C57Bl6 mouse assessed as increase in cure rate at 80 mg/kg/day, po administered for day 3 to 5 by Thompson test; assay type: functional, organism-based
In short: (§1)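 Modified Thompson test: C57Bl6 female mice inoculated intraperitoneally on day 0 with 1×10^6 P. berghei ANKA-infected erythrocytes; compound suspended in 0.5% hydroxyethylcellulose–0.1% Tween 80, given orally once daily on days 3, 4 and 5 post infection. Parasitemia by Giemsa-stained thin tail-blood smears on days 0, 3, 6, 10, 13, 17, 20, 24, 27, 31. Cure = survival without parasitemia to day 31.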

Plasmodium berghei [5] = assay: Antimalarial activity against Plasmodium berghei ANKA infected in C57Bl6 mouse assessed as increase in survival rate at 80 mg/kg/day, po administered for day 3 to 5 by Thompson test; assay type: functional, organism-based; in short: as §1
Plasmodium falciparum [6] = assay: Antimalarial activity against 4th to 5th gametocyte stage of Plasmodium falciparum 3D7elo1-pfs16-CBG99 assessed as inhibition of gametocyte viability by luciferase reporter gene assay; assay type: functional, organism-based
In short: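 Stage IV–V gametocytes of luciferase-expressing 3D7elo1-pfs16-CBG99 strain (CBG99 under pfs16 promoter); luciferase activity as viability read-out. Viability = 100×(treated−blank)/(untreated−blank), blank = 100 nM epoxomicin-treated sample. Epoxomicin and dihydroartemisinin as positive controls. IC50 from nonlinear regression of dose–response; mean of three experiments in duplicate.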

Plasmodium berghei [7] = assay: Antimalarial activity against sporozoite stage of Plasmodium berghei ANKA infected in C57BL/6J mouse assessed as reduction in liver parasite load at 50 mg/kg/, po administered for 3 days measured after 48 hrs by qRT-PCR analysis relative to control; assay type: functional; set-up: scale not given: the % may be the effect or the level left
In short: (§2)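 C57BL/6J mice, five per group, infected iv with luciferase-expressing P. berghei ANKA sporozoites. Compound given by oral gavage in DMSO + sunflower oil 24 h before, at, and 24 h after infection; controls got vehicle. Liver load measured 48 h post-infection by qRT-PCR of P. berghei 18S rRNA normalised to mouse Hprt, as % of controls; mean of two independent experiments.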

Plasmodium berghei [8] = assay: Antimalarial activity against sporozoite stage of Plasmodium berghei ANKA infected in C57BL/6J mouse assessed as reduction in liver parasite load at 100 mg/kg/, po administered for 3 days measured after 48 hrs by qRT-PCR analysis relative to control; assay type: functional; set-up: scale not given: the % may be the effect or the level left; in short: as §2
Plasmodium berghei [9] = assay: Antimalarial activity against sporozoite stage of Plasmodium berghei infected in human Huh7 cells assessed as inhibition of parasite infection pre-incubated for 24 hrs followed by parasite infection measured after 48 hrs by bioluminescence assay; assay type: functional, organism-based; details: Huh-7
[10] = Selectivity ratio of IC50 for IV to V gametocyte stage of Plasmodium falciparum 3D7elo1-pfs16-CBG99 to IC50 for sporozoite stage of Plasmodium berghei infected in human Huh7; assay type: functional, Huh-7
Plasmodium berghei [11] = assay: Antimalarial activity against sporozoite stage of Plasmodium berghei infected in human Huh7 cells assessed as remaining parasite infection at 5 uM pre-incubated for 24 hrs followed by parasite infection measured after 48 hrs by bioluminescence assay; details: Huh-7
[12] = Half life in human liver microsomes at 1 uM by LC-MS/MS analysis; assay type: ADME
HepG2 = assay: Cytotoxicity against human HepG2 cells after 48 hrs by MTT assay; assay type: cell-based; details: HepG2, 48 h
Plasmodium falciparum [13] = assay: Antimalarial activity against chloroquine-susceptible Plasmodium falciparum D6 after 48 hrs by [3H]hypoxanthine incorporation assay; assay type: functional, organism-based
In short: (§3)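 P. falciparum D6 (Sierra I/UNC clone), W2 (Indochina I clone), TM91C235 (South-East Asian clone) cultured with compound; growth inhibition by [3H]hypoxanthine incorporation (modified Desjardins/Milhous method). Chloroquine, mefloquine, artemisinin as positive controls. IC50 in nM; technical triplicates, curve fits R2 0.96–1.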

Plasmodium falciparum [14] = assay: Antimalarial activity against mutidrug resistant Plasmodium falciparum TM91C235 after 48 hrs by [3H]hypoxanthine incorporation assay; assay type: functional, organism-based; in short: as §3
Plasmodium falciparum [15] = assay: Antimalarial activity against chloroquine-resistant Plasmodium falciparum W2 after 48 hrs by [3H]hypoxanthine incorporation assay; assay type: functional, organism-based; in short: as §3
[16] = Half life in mouse liver microsomes at 1 uM by LC-MS/MS analysis; assay type: ADME
Plasmodium berghei [17] = assay: Antimalarial activity against Plasmodium berghei ANKA infected in C57Bl6 mouse at 160 mg/kg/day, po measured on day 3 to 5 by Thompson test; assay type: functional
Plasmodium berghei [18] = assay: Antimalarial activity against Plasmodium berghei ANKA infected in C57Bl6 mouse at 40 mg/kg/day, po on days 3 to 5 by Thompson test; assay type: functional
Plasmodium berghei [19] = assay: Antimalarial activity against Plasmodium berghei ANKA infected in po dosed C57Bl6 mouse administered on day 3 to 5 by Thompson test; assay type: functional; in short: as §1
Plasmodium berghei [20] = assay: Antimalarial activity against sporozoite stage of Plasmodium berghei infected in human Huh7 cells assessed as inhibition of parasite infection at 0.125 uM pre-incubated for 24 hrs followed by parasite infection measured after 48 hrs by bioluminescence assay; assay type: functional; details: Huh-7
[21] = Inhibition of beta hematin formation measured as hemin equivalent after 18 hrs; assay type: physicochemical
In short: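 Hemin (16 mM in DMSO) mixed with compound at 0.125–5 mol equiv to hemin, plus water and 8 M acetate buffer pH 5.2, 25% DMSO final. Incubated 18 h at 37 °C. Pellet washed with DMSO, dissolved in 0.1 M NaOH, absorbance read at 405 nm (corrected at 670 nm) against a hemin calibration.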

Plasmodium berghei [22] = assay: Antimalarial activity against sporozoite stage of Plasmodium berghei ANKA infected in C57Bl/6J mouse assessed as reduction in liver parasite load at 50 mg/kg/, po administered for 3 days measured after 48 hrs by luciferase reporter gene assay relative to control; assay type: functional; set-up: scale not given: the % may be the effect or the level left
In short: (§4)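 C57BL/6J mice dosed by oral gavage (DMSO in sunflower oil) on three consecutive days: 24 h before, at, and 24 h after intravenous infection with luciferase-expressing P. berghei sporozoites. Controls got vehicle. Liver parasite load measured by in vivo luminescence 46–48 h after infection, after subcutaneous luciferin, expressed as % of controls. Two independent experiments.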

Plasmodium berghei [23] = assay: Antimalarial activity against sporozoite stage of Plasmodium berghei ANKA infected in C57BL/6J mouse assessed as reduction in liver parasite load at 80 mg/kg/, po administered for 3 days measured after 48 hrs by luciferase reporter gene assay relative to control; assay type: functional; set-up: scale not given: the % may be the effect or the level left; in short: as §4
[24] = Octanol-water partition coefficient, logP of the compound; assay type: physicochemical
[25] = Intrinsic clearance in human hepatocytes assessed per 10^6 cells at 1 uM by LC-MS/MS analysis; assay type: ADME, cell-based, Hepatocyte; details: read-out: CLH
In short: (§5)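 Cryopreserved human or mouse hepatocytes equilibrated for 30 min at 37 °C, then given 1 μM final compound in duplicate at 37 °C. Samples quenched at set times in ice-cold methanol with internal standards. Parent depletion by LC-MS/MS (MRM) as % of time zero, fitted to first-order decay. t1/2 = 0.693/k, and CLint derived from it. Verapamil and warfarin served as controls.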

[26] = Intrinsic clearance in mouse hepatocytes assessed per 10^6 cells at 1 uM by LC-MS/MS analysis; assay type: ADME, cell-based, Hepatocyte; details: read-out: CLH; in short: as §5
Hepatocyte [27] = assay: Half life in human hepatocytes at 1 uM by LC-MS/MS analysis; assay type: ADME, cell-based; in short: as §5
[28] = Half life in mouse hepatocytes at 1 uM by LC-MS/MS analysis; assay type: ADME, cell-based, Hepatocyte; in short: as §5
Hepatocyte [29] = assay: Drug metabolism in human hepatocytes assessed as monohydroxylated metabolite formation at 1 uM after 60 mins by LC-MS/MS analysis; assay type: ADME, cell-based; details: 1 h
In short: (§6)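 Hepatocyte incubation of 1 μM compound at 37 °C, in duplicate. Supernatants analysed by LC-MS/MS, with SRM monitoring of phase I and II metabolites (oxidation, demethylation, dehydrogenation, glucuronidation, oxidation + glucuronidation).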

Hepatocyte [30] = assay: Drug metabolism in mouse hepatocytes assessed as monohydroxylated metabolite formation at 1 uM after 60 mins by LC-MS/MS analysis; assay type: ADME, cell-based; details: 1 h; in short: as §6
Hepatocyte [31] = assay: Drug metabolism in human hepatocytes assessed as dihydroxylated metabolite formation at 1 uM after 60 mins by LC-MS/MS analysis; assay type: ADME, cell-based; details: 1 h; in short: as §6
Hepatocyte [32] = assay: Drug metabolism in mouse hepatocytes assessed as dihydroxylated metabolite formation at 1 uM after 60 mins by LC-MS/MS analysis; assay type: ADME, cell-based; details: 1 h; in short: as §6
Plasmodium berghei [33] = assay: Antimalarial activity against Plasmodium berghei ANKA infected in C57Bl6 mouse assessed as reduction of parasitemia at 10 to 20 mg/kg/day, po administered for day 3 to 5 by Thompson test; assay type: functional, organism-based; in short: as §1
Hepatocyte [34] = assay: Metabolic stability in human hepatocytes assessed as compound remaining at 1 uM after 60 mins by LC-MS/MS analysis; assay type: ADME, cell-based; details: 2 h, in the assay text read “120 mins” for “60 mins”; in short: as §5
Plasmodium berghei [35] = assay: Antimalarial activity against sporozoite stage of Plasmodium berghei infected in human Huh7 cells assessed as remaining parasite infection at 2 uM pre-incubated for 24 hrs followed by parasite infection measured after 48 hrs by bioluminescence assay; details: Huh-7

For `Fc1ccc2scc(CNCCCNc3ccnc4cc(Cl)ccc34)c2c1`, which Activity (Mus musculus [1]) is on record?
The Activity was “Toxic”.

What about the Activity (Mus musculus [2]) of the same compound?
The Activity was “Non-toxic”.

And the MST (Plasmodium berghei [3])?
The MST was 14 days.

And the Activity (Plasmodium berghei [4])?
The Activity was “inactive”.

And the Activity (Plasmodium berghei [5])?
The Activity was “inactive”.

With `CCCNC(=O)CCC(C)[C@H]1CC[C@H]2[C@@H]3[C@H](OC(C)=O)C[C@@H]4CC5(CC[C@]4(C)[C@H]3C[C@H](OC(C)=O)[C@]12C)OOC1(CCCCC1)OO5` (stereo not given in full) as the compound, how does the IC50 (Plasmodium falciparum [6]) read?
The IC50 was 1160 nM.

What about the Activity (Plasmodium berghei [7]) of the same compound?
Its Activity is 60%.

And the Activity (Plasmodium berghei [8])?
The Activity was 91%.

What about the IC50 (Plasmodium berghei [9]) of the same compound?
Its IC50 is 330 nM.

And the “Ratio IC50” value [10]?
The value was 3.5.

And the % infection at 5 µM (Plasmodium berghei [11])?
The % infection at 5 µM was 0.55%.

With `CC(CCNCC12CC3CC(CC(C3)C1)C2)Nc1c(F)cnc2cc(Cl)ccc12` (stereo not given) as the compound, how does the half-life at 1 µM [12] read?
The half-life at 1 µM was 13 min.

What about the IC50 (HepG2) of the same compound?
Its IC50 is 3970 nM.

And the IC50 (Plasmodium falciparum [13])?
The IC50 was 135 nM.

And the IC50 (Plasmodium falciparum [14])?
Its IC50 is 197 nM.

What about the IC50 (Plasmodium falciparum [15]) of the same compound?
The IC50 was 238 nM.

What about the half-life at 1 µM [16] of the same compound?
Its half-life at 1 µM is 21 min.

What about the Activity (Mus musculus [1]) of the same compound?
The Activity was “Non-toxic”.

What about the MST (Plasmodium berghei [17]) of the same compound?
The MST was 26.2 days.

What about the MST (Plasmodium berghei [3]) of the same compound?
Its MST is greater than 31 days.

And the MST (Plasmodium berghei [18])?
The MST was 18.4 days.

And the Activity (Plasmodium berghei [19])?
Its Activity is “Dose dependent effect”.

What about the MCD (Plasmodium berghei [19]) of the same compound?
Its MCD is 80 mg/kg/day.

What about the inhibition at 0.125 µM (Plasmodium berghei [20]) of the same compound?
The inhibition at 0.125 µM was 38%.

And the IC50 [21]?
The IC50 was 0.61 equiv.

What about the Activity (Plasmodium berghei [22]) of the same compound?
The Activity was 84%.

What about the Activity (Plasmodium berghei [23]) of the same compound?
The Activity was 92%.

What about the logP [24] of the same compound?
Its logP is 3.25.

What about the hepatocyte CLint at 1 µM [25] of the same compound?
The hepatocyte CLint at 1 µM was 8.9 µL/min/1e6 cells.

What about the hepatocyte CLint at 1 µM [26] of the same compound?
Its hepatocyte CLint at 1 µM is 8.7 µL/min/1e6 cells.

And the t1/2 (Hepatocyte [27])?
Its t1/2 is 78 min.

What about the half-life at 1 µM [28] of the same compound?
The half-life at 1 µM was 79 min.

What about the Drug metabolism (Hepatocyte [29]) of the same compound?
Its Drug metabolism is “metabolite_detected”.

And the Drug metabolism (Hepatocyte [30])?
Its Drug metabolism is “metabolite_detected”.

And the Drug metabolism (Hepatocyte [31])?
Its Drug metabolism is “metabolite_detected”.

And the Drug metabolism (Hepatocyte [32])?
Its Drug metabolism is “metabolite_detected”.

And the Activity (Plasmodium berghei [33])?
Its Activity is “inactive”.

What about the IC50 (Plasmodium berghei [9]) of the same compound?
The IC50 was 310 nM.

What about the Stability (Hepatocyte [34]) of the same compound?
Its Stability is 32%.

And the % infection at 2 µM (Plasmodium berghei [35])?
Its % infection at 2 µM is 13%.
